# Bridge positions count the residues as written; N and C are the ends. Square brackets hold non-standard residues; d marks the D form. Ends that are not written are not given here. Peptide text beside a SMILES is read from it. Orn = NCCC[C@H](N)C(=O)O; Mpa = O=C(O)CCS
# Assays:
# inotocin receptor [1] = assay: TR-FRET; type: binding, Camponotus fellah; conditions: 10 nM labeled inotocin ligand, atosiban 1.95 µM to 2 mM
# [2] = tested on: cuticular hydrocarbons (CHCs); assay: Cuticular hydrocarbon quantification after antagonist injection; type: in vivo, Camponotus fellah; conditions: injection of 2 mM atosiban
# How it was run: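 Workers were ice-anesthetized and injected with 1.5 µL into the abdomen through the intersegmental membrane. Dosing was 100 µM test compound in 1% DMSO, or 2 mM of the water-soluble antagonist. Controls were ant saline mixed with the matching solvent (DMSO 1:100; water 1:5). Normal, branched and total cuticular alkanes were then extracted and quantified.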
# CYP4G1 expression = assay: CYP4G1 expression; type: in vivo, Camponotus fellah; conditions: 24 h
# How it was run: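 Workers were chilled on ice and injected with 1.5 µL into the abdomen through the intersegmental membrane. Controls received ant saline mixed with water (1:10 for 1 mM, 1:5 for 2 mM). RNA was extracted 24 h post-injection. SYBR qRT-PCR on 200 ng total RNA used ef1a/rp2 references and per-experiment average scaling.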
# [3] = molecular target: T1, oxytocin receptor (human OXTR) (Homo sapiens, UniProt P30559); assay: Calcium assay; type: cell-based
# T1 sequence (P30559 1-389): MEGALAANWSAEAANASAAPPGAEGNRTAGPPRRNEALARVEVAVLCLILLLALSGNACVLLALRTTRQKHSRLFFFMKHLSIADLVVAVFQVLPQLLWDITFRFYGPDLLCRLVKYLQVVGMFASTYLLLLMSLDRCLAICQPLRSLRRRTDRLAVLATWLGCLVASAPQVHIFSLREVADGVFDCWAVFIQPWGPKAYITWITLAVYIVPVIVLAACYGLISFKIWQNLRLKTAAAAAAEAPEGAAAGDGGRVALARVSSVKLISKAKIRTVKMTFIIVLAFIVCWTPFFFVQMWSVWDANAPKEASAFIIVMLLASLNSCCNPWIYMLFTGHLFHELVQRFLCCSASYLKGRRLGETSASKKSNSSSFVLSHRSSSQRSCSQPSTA
# [4] = molecular target: inotocin receptor (not stated (C. fellah or C. japonicus cDNA cloned)); assay: FRET or BRET
# ants = assay: Effect of injected DMSO on ant survivability; type: in vivo, Camponotus fellah
# inotocin receptor [5] = assay: Calcium assay; type: cell-based, Camponotus fellah; conditions: CHO cells expressing inotocin receptor, Fluo-4 cytosolic calcium
compound,measurement,setting,value
CCOc1ccc(C[C@H]2NC(=O)CCSSC[C@@H](C(=O)N3CCC[C@H]3C(=O)N[C@@H](CCCN)C(=O)NCC(N)=O)NC(=O)[C@H](CC(N)=O)NC(=O)[C@H]([C@@H](C)O)NC(=O)[C@H]([C@@H](C)CC)NC2=O)cc1 [atosiban] ([Mpa][dY](Et)ITNCP[Orn]G-NH2; disulfide 1-6 (inferred)),"IC50, decrease in FRET ratio (binding between inotocin and inotocin receptor)",inotocin receptor [1],58.8 µM
same,Quantity of normal alkanes vs control,[2]; P = 0.008,reduced quantities
same,Total quantity of alkanes vs control,[2]; P = 0.012,significantly lower
same,Quantity of branched alkanes vs control,[2]; P = 0.088,tendency for reduced
same,CYP4G1 expression vs control,"CYP4G1 expression; 1 mM injected, P = 0.026",significantly down-regulated
same,CYP4G1 expression vs control,"CYP4G1 expression; 2 mM injected, P = 0.0002",significantly down-regulated
same,IC50,[3],650 nM
atosiban (peptide),IC50,[4],58.8 µM
C[S+](C)[O-] [DMSO],Effect on ant survivability,ants; 1% DMSO,no effect on survivability
same,Effect on ant survivability,ants; 10% DMSO,high lethality
"vasopressin (CYFQNCPRG-NH2; disulfide 1-6 (inferred); ends not checked; UniProt P01185 20-28, looked up)",Activation of inotocin receptor,inotocin receptor [5],not

# — paper PMC6431230 (Proceedings of the National Academy of Sciences of the …, 2019)
